The results in this text go back to publication PMC3477254 (ACS chemical biology, 2012).

Structures are written as SMILES. Entries after “also recorded” stand apart in the source; their conditions may differ.

In assay [1] the test system is SMN2 exon 7 alternative splicing in COS7 cells. Put plainly: SMN2 pre-mRNA splicing by RT-PCR in FXTAS cell model. It counts as cell-based. An outline of the steps: (§1)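 COS7 cells were grown in DMEM with 10% FBS and GlutaMax. At 90–95% confluency they were transfected with equal amounts of a plasmid carrying 60 CGG repeats and an SMN2 or Bcl-x mini-gene. About 5 h later, medium containing test compound replaced the transfection mix. After 16–24 h, total RNA was extracted with on-column DNase digestion. Roughly 300 ng was reverse transcribed and 150 ng went to PCR for 25–30 cycles. Isoforms were gel-separated, imaged and quantified.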

Assay [2] addresses RNA containing one 5’CGG/3’GGC motif (1x1 nucleotide GG internal loop). Put plainly: RNA-binding assay via Hoechst 33258 dye displacement. The settings on record: competition with Hoechst 33258 (1 µM), RNA 1 µM. An outline of the steps:
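RNA was annealed at 60 °C for 5 min in phosphate buffer (8 mM Na₂HPO₄ pH 7.0, 185 mM NaCl, 0.1 mM EDTA, BSA), then slow-cooled. Titrating RNA into 1000 nM Hoechst 33258 (ex 360/40, em 460/40 nm) gave the dye Kd. Test compound was then titrated into 1 µM RNA plus 1 µM Hoechst. Loss of fluorescence was fit to a competitive binding equation to obtain Kd.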

Assay [3] has as its system r(CGG)^exp nuclear foci in COS7 cells. Put plainly: FISH assay of r. The settings on record: COS7 cells expressing r(CGG)60 and GFP. It counts as cell-based. A digest of the protocol: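 COS7 cells on coverslips were co-transfected with r(CGG)60 and GFP plasmids, then treated with test compound. Cells were fixed in 4% paraformaldehyde for 15 min and permeabilized with 0.5% Triton X-100. They were prehybridized for 30 min in 2X SSC/40% formamide, then hybridized for 2 h with a (CCG)8-Cy3 DNA probe. After DAPI counterstaining, cells were imaged by confocal or fluorescence microscopy; only GFP-positive cells were scored for nuclear foci.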

Assay [4] concerns cardiac troponin T (cTNT) alternative splicing in COS7 cells. The experiment in a line: cTNT mini-gene splicing control. In kind it is cell-based. Conditions: 500 µM; splicing not regulated by Sam68. A digest of the protocol:
(§2)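 COS7 cells were co-transfected with the 60 CGG-repeat mini-gene and a PLEKHH2 or cTNT mini-gene, whose splicing is not under Sam68 control. Compound treatment and RT-PCR followed the same procedure: medium with test compound for 16–24 h, total RNA extraction, reverse transcription, 25–30 PCR cycles, then gel separation and quantification of the splice isoforms.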

In assay [5] the test system is PLEKHH2 alternative splicing in COS7 cells. The experiment in a line: PLEKHH2 mini-gene splicing control. It counts as cell-based. Conditions: 500 µM; splicing not regulated by Sam68. An outline of the steps:
as §2

Another assay relates to fully paired RNAs. The experiment in a line: Competition dialysis, fully paired RNAs. Conditions: 2 µM RNA, 0.7 µM ligand. It counts as binding. A digest of the protocol:
(§3)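 2 µM RNA or DGCR8Δ protein was placed in dialysis units (MWCO 2,000) immersed in 0.7 µM ligand. Two buffer-only units were tracked by absorbance to confirm equilibration. SDS was then added to 1% final, and absorbance gave total ligand inside the units and free ligand in the dialysate. Bound ligand was calculated as total minus free.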

A further assay relates to DGCR8Δ. The experiment in a line: Competition dialysis, DGCR8Δ. It counts as binding. The settings on record: 2 µM protein, 0.7 µM ligand. A digest of the protocol: as §3
Assay [6] has as its system Bcl-x exon 2 alternative splicing in COS7 cells. The experiment in a line: Bcl-x pre-mRNA splicing by RT-PCR in FXTAS cell model. It counts as cell-based. An outline of the steps:
as §1

For the next assay, the system named is r(CGG)12. The experiment in a line: Competition dialysis, r. It counts as binding. Conditions: 2 µM RNA, 0.7 µM ligand. A digest of the protocol: as §3
The next assay concerns r(CGG)12-DGCR8Δ complex. Put plainly: TR-FRET protein displacement assay. It counts as biochemical. In general terms: TR-FRET usually uses a lanthanide donor and a delayed reading to cut background.
The mark [7] stands for this setting: COS7 cells expressing r(CGG)60, 100 µM.
[8] abbreviates: COS7 cells expressing r(CGG)60, 500 µM.
The mark [9] stands for this setting: cells that do not express r(CGG)60.

On to `Cc1c2cc[n+](CCN3CCCCC3)cc2c(C)c2c1[nH]c1ccc(O)cc12` [1a, 9-hydroxy-5,11-dimethyl-2-(2-(piperidin-1-yl)ethyl)-6H-pyrido[4,3-b]carbazol-2-ium], for which the “Improvement of SMN2 splicing defects” value in [1] (COS7 cells expressing r(CGG)60, 20 µM) is on record as “improvement of SMN2 splicing defects can be observed”. Also, the “SMN2 pre-mRNA splicing level relative to wild type” value in [1] (setting [7]) is on record as “approximately 70 % of wild type”. Moreover, in assay [1] (setting [8]), the “SMN2 pre-mRNA splicing” value was “restores pre-mRNA splicing to levels wild type”. Besides, the “SMN2 pre-mRNA splicing defects” value in assay [1] (COS7 cells, CGG 60X mini-gene, Figure 4A) is recorded as “improves SMN2 pre-mRNA splicing defects”. In assay [1] (setting [9]), the “Effect on SMN2 splicing” value is “No statistically significant effect”. Also, in [2], the affinity, expressed as Kd, was 0.076 ± 0.004 µM. In assay [3], the “Size and number of r(CGG)exp nuclear foci” value was “reduces the size and the number of foci; also recorded: decreases r(CGG)^exp-protein aggregates”. Besides, in assay [4], the “Effect on cTNT alternative splicing” value is recorded as “did not affect”. Moreover, the “Effect on PLEKHH2 alternative splicing” value in assay [5] is “did not affect”. In addition, the “Amount of ligand partitioned into fully paired RNAs relative to r(CGG)12” value in the assay on fully paired RNAs is “less than half”. In addition, the “Binding to DGCR8Δ” value in the assay with DGCR8Δ was “very little binding”. Moreover, the “Improvement of Bcl-x splicing dysregulation” value in assay [6] (setting [7]) is “Statistically significant improvement”. Further, the Bcl-x splicing result in assay [6] (setting [8]) was “restoration of wild type splicing patterns”. Also, the “Bcl-x pre-mRNA splicing defects” value in assay [6] (COS7 cells, CGG 60X mini-gene, Figure 4B) was “improves Bcl-x pre-mRNA splicing defects”. Further, the “Effect on Bcl-x splicing” value in assay [6] (setting [9]) was “No statistically significant effect”. For the same molecule, the “Binding to r(CGG)12” value in the assay with r(CGG)12 was “binds tightly”. For the same molecule, the “Percentage displacement at 25 µM” value in the assay with r(CGG)12-DGCR8Δ complex (25 µM compound, protein displaced from r(CGG)12) stood at 85 ± 1%. The IC50 (usually the concentration that inhibits the measured activity by half) at r(CGG)12-DGCR8Δ complex (read-out: IC50 for disruption of the r(CGG)12-DGCR8Δ complex, TR-FRET assay) worked out at 13 ± 0.4 µM.
